The results in this text go back to ChEMBL document CHEMBL1156353, “Synthetic secofriedelane and friedelane derivatives as inhibitors of human lymphocyte proliferation and growth of human cancer cell lines in vitro” (J Nat Prod, 2001).

In one data set the test system is SF-268. The data set can be described thus: Cytotoxicity against human SF268 cells by SRB assay. Format: functional. The method, boiled down: (§1)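 Lines from NCI, kept adherent in RPMI-1640 with 5% heat-inactivated FBS, 2 mM glutamine, 50 µg/mL gentamicin, 37 °C, 5% CO2; plated at densities ensuring exponential growth. Growth measured by NCI screening protocol with sulforhodamine B staining; GI50 per NCI method, means ± SEM from 3-6 independent experiments in duplicate. Compounds from DMSO stocks.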
(In general: The SRB assay estimates cell density from bound dye.)

The test system of another data set is MCF7. Description: Cytotoxicity against human MCF7 cells by SRB assay. Type of data set: functional. The method, boiled down:
as §1

The subject of a further data set is NCI-H460. The data set can be described thus: Cytotoxicity against human NCI-H460 cells by SRB assay. Type of data set: functional. The method, boiled down: as §1
The subject of a further data set is TK-10. Description: Cytotoxicity against human TK10 cells by SRB assay. Type of data set: functional. Put shortly:
as §1

Another data set has as its system UACC-62. Description: Cytotoxicity against human UACC62 cells by SRB assay. Type of data set: functional. The method, boiled down:
as §1

In data set [1] the test system is T-cell. The data set can be described thus: Inhibition of PHA-induced human T cell proliferation at 100 uM after 24 hrs by MTT assay. Format: functional, cell-based.
The nature of data set [2]: Cytotoxicity against human T cells assessed as cell viability at IC50 after 24 hrs by MTT assay. Type of data set: cell-based. The settings on record: read-out: Activity. The method, boiled down: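 Peripheral blood mononuclear cells from healthy volunteers (Histopaque-1077), (2-3) × 10⁶ cells/mL in RPMI-1640 with 10% heat-inactivated FBS, 2 mM glutamine, gentamicin, exposed 24 h to compound; MTT (1 mg/mL) 4 h, formazan dissolved in SDS/DMF pH 4.7 overnight at 37 °C, OD 550 nm. Viability as % of unexposed cells; below 70% counted as toxic.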
(In general: Formazan colour is commonly taken as a measure of viable cells.)

Data set [3] deals with T-cell. The data set can be described thus: (§2) Inhibition of PHA-induced human T cell proliferation after 24 hrs by MTT assay. Format: functional, cell-based. Put shortly: (§3)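 Human peripheral blood mononuclear cells (Histopaque-1077 isolation) stimulated with PHA 10 µg/mL as T-mitogen, in RPMI-1640 with 10% heat-inactivated FBS, 2 mM glutamine; compounds from DMSO stocks; colorimetric MTT read-out; cyclosporin A positive control. IC50 as means ± SEM from 3-6 independent experiments in duplicate.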

Data set [4] is described as follows: as §2. Type of data set: functional, cell-based. The method, boiled down: as §3

The GI50 is the concentration that inhibits growth by half. The term IC50 denotes the concentration needed to halve the response being measured. A lower IC50 goes with higher potency.

Activity calls are given as the source filed them. No cut-off for these calls is given here.

Turning to `C[C@H]1[C@H](O)C(=O)C[C@@H]2[C@]1(C)CC[C@H]1[C@@]2(C)CC[C@@]2(C)[C@@H]3CC(C)(C)CC[C@]3(C)CC[C@]12C`, the GI50 in the data set with SF-268, with MCF7, in the data set with NCI-H460, with TK-10 and with UACC-62 was > 100 µM in each case. For the same compound, the outcome in the data set with T-cell [1] was inactive.

In the case of `C[C@H]1[C@H](O)CC[C@@H]2[C@]1(C)CC[C@H]1[C@@]2(C)CC[C@@]2(C)[C@@H]3CC(C)(C)CC[C@]3(C)CC[C@]12C`, the GI50 with SF-268, in the data set with MCF7, with NCI-H460, in the data set on TK-10 and in the data set on UACC-62 was > 100 µM in each case. Moreover, the outcome in the data set with T-cell [1] was inactive.

Regarding `C[C@H]1[C@@H](O)[C@H](O)C[C@@H]2[C@]1(C)CC[C@H]1[C@@]2(C)CC[C@@]2(C)[C@@H]3CC(C)(C)CC[C@]3(C)CC[C@]12C` [PACHYSANDIOL A], in [2], the viability at 24 h turned out to be 113%. In addition, the Activity entry with T-cell [3] is “Dose-dependent effect”. In data set [4], this compound returned an IC50 of 79.1 µM. In addition, the concentration for 50% growth inhibition (GI50) amounted to 15.5 µM in the data set on SF-268; 66.4 µM in the data set on MCF7; 79.4 µM with NCI-H460; 95.7 µM with TK-10; 83.3 µM with UACC-62.

Turning to `C[C@@H](C(=O)O)[C@@]1(C)CC[C@H]2[C@@](C)(CC[C@@]3(C)[C@@H]4CC(C)(C)CC[C@]4(C)CC[C@]23C)[C@@H]1CC=O`, the viability at 24 h in data set [2] turned out to be 89%. For the same compound, the Activity entry in the data set with T-cell [3] is “Dose-dependent effect”. This compound returned an IC50 in data set [4] of 10.7 µM. For the same compound, the GI50 was 17.2 µM in the data set on SF-268; 7 µM with MCF7; 5.4 µM with NCI-H460; 10.1 µM with TK-10; 9.9 µM in the data set on UACC-62.

`COC(=O)[C@H](C)[C@@]1(C)CC[C@H]2[C@@](C)(CC[C@@]3(C)[C@@H]4CC(C)(C)CC[C@]4(C)CC[C@]23C)[C@@H]1CC=O`: the GI50 in the data set with SF-268, in the data set with MCF7, in the data set with NCI-H460, with TK-10 and in the data set with UACC-62 was > 100 µM throughout. The result in the data set with T-cell [1] was inactive.

Consider `CC(=O)O[C@@H]1CC[C@@H]2[C@](C)(CC[C@H]3[C@@]2(C)CC[C@@]2(C)[C@@H]4CC(C)(C)CC[C@]4(C)CC[C@]32C)[C@H]1C`, for which the outcome in the data set with T-cell [1] was inactive.

As to `C[C@H]1C(=O)C=C[C@@H]2[C@]1(C)CC[C@H]1[C@@]2(C)CC[C@@]2(C)[C@@H]3CC(C)(C)CC[C@]3(C)CC[C@]12C`, the GI50 with SF-268, in the data set on MCF7, in the data set on NCI-H460, in the data set with TK-10 and in the data set on UACC-62 was > 100 µM throughout. Also, the outcome in the data set with T-cell [1] was inactive.

For `C[C@H]1[C@@H](O)CC[C@@H]2[C@]1(C)CC[C@H]1[C@@]2(C)CC[C@@]2(C)[C@@H]3CC(C)(C)CC[C@]3(C)CC[C@]12C` [EPIFRIEDELINOL], the GI50 in the data set with SF-268, in the data set on MCF7, in the data set with NCI-H460, in the data set with TK-10 and in the data set on UACC-62 was > 100 µM in each case. In addition, in the data set with T-cell [1], the result was inactive.

Regarding `COc1cccc2c1C(=O)c1c(O)c3c(c(O)c1C2=O)C[C@@](O)(C(=O)CO)C[C@@H]3O[C@H]1C[C@H](N)[C@H](O)[C@H](C)O1` [DOXORUBICIN], the GI50 with SF-268 came to 0.093 µM; with MCF7 it was 0.055 µM; in the data set on NCI-H460 it was 0.0081 µM; in the data set on TK-10, 0.57 µM; with UACC-62, 0.094 µM.

For `C[C@H]1C(=O)CC[C@@H]2[C@]1(C)CC[C@H]1[C@@]2(C)CC[C@@]2(C)[C@@H]3CC(C)(C)CC[C@]3(C)CC[C@]12C` [FRIEDELINE], the GI50 with SF-268, in the data set with MCF7, with NCI-H460, in the data set with TK-10 and in the data set with UACC-62 was > 100 µM throughout. In addition, the result with T-cell [1] was inactive.

For the compound `C[C@H]1C(=O)[C@H](O)C[C@@H]2[C@]1(C)CC[C@H]1[C@@]2(C)CC[C@@]2(C)[C@@H]3CC(C)(C)CC[C@]3(C)CC[C@]12C`, the viability at 24 h in data set [2] came out at 92.7%. In addition, the Activity result with T-cell [3] was “Dose-dependent effect”. Also, the IC50 in data set [4] came out at 82.3 µM. Also, the concentration for 50% growth inhibition (GI50) with SF-268 came to 95.8 µM; in the data set on MCF7, 59.5 µM; with NCI-H460 it was 67.8 µM; in the data set on TK-10, 90.5 µM; in the data set on UACC-62, 86 µM.

For the compound `CC1=C(O)C(=O)C[C@H]2[C@]3(C)CC[C@@]4(C)[C@@H]5CC(C)(C)CC[C@]5(C)CC[C@]4(C)[C@H]3CC[C@]12C`, the GI50 in the data set on SF-268, in the data set with MCF7, with NCI-H460, in the data set on TK-10 and with UACC-62 was > 100 µM in each case. For the same compound, the outcome with T-cell [1] was inactive.
